Source: PubChem BioAssay (Broad Institute)
The full list was thinned out, with hits kept by preference.
E-sel inducer: E-selectin induction in HUVECs, primary screen, imaging, HUVEC, immunofluorescence imaging, single point; P16581; normalized: neutral wells 0, TNF-alpha wells 100; activation, % at 7.58 µM; 260,000 compounds, 0.37% hits;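 active = mean E-selectin-positive cell signal at least 10% of the positive control, reached in at least 60% of replicates, without over 20% cell loss; inconclusive = no rule given, readout overlaps actives, possibly toxicity-flagged; inactive = the rest, including those meeting only one limit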
Target sequence (P16581 whole entry, looked up): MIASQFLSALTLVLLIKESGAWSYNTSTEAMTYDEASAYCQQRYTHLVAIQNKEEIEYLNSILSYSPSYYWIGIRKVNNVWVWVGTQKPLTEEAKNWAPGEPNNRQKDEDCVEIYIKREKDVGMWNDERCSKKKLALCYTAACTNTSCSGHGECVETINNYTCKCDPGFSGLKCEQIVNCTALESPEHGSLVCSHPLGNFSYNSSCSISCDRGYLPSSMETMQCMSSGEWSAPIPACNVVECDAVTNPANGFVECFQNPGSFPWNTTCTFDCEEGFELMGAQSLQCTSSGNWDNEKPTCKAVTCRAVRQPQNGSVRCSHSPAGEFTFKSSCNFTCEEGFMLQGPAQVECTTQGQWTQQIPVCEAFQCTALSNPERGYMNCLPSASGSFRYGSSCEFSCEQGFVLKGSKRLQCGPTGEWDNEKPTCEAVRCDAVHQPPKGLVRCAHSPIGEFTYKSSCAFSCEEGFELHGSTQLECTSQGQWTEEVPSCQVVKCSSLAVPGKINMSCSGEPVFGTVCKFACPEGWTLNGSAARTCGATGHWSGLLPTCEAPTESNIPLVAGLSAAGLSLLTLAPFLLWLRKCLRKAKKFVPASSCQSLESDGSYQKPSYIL
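material = human umbilical vein endothelial cells (HUVEC), E-selectin induction | quantity = 3,000 cells/well | medium = EGM-2 growth medium on 0.1% gelatin-coated wells | technique = immunofluorescence imaging | read-out basis = % PE-positive cells | control set = TNF-alpha positive control, DMSO neutral control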
Xi reactivation: activators of inactive X chromosome reactivation, primary screen, imaging, XiGFP fibroblasts, GFP high-content imaging, set 2. XiGFP mouse fibroblasts, % GFP-positive cells imaging, 3 d; cells co-treated with 5-aza-dC sensitizer; scaled so ellipticine positive control = 100%. activation, % at 7.58 µM. AID 743238, 2013. 360,000 compounds, 0.055% hits;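 active = mean normalized replicate activation at least 10% and every replicate at or above 10%; inconclusive = only one of the two criteria met; inactive = mean below 10% and not all replicates reach 10%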
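System: 68-5-11 XiGFP fibroblast line | Buffer or medium: DMEM containing 5-aza-dC | Compound: Single point | Times: Compounds 3 days, fix/stain 15 min at room temperature | Benchmarks: Positive control ellipticine, 6 µM final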
Numbers stand for hits; i = inactive; ? = inconclusive; nt = no result shown.

SMILES | E-sel inducer | Xi reactivation
CCOC(=O)C(=O)C1=CN(Cc2ccccc2)C=C(C#N)C1 | 52.0 | i
C[C@@H]1CN([C@H](C)CO)C(=O)Cc2cc(NC(=O)Nc3ccc(F)cc3)ccc2O[C@@H]1CN(C)S(=O)(=O)c1cn(C)cn1 | 85 | i
Cc1ccc(N2C(=O)c3cccc4c([N+](=O)[O-])ccc(c34)C2=O)c2cccnc12 | i | i
Cc1noc(C)c1S(=O)(=O)N(C)C[C@@H]1Oc2ccc(NS(=O)(=O)c3ccc(F)cc3)cc2C(=O)N([C@H](C)CO)C[C@@H]1C | i | i
C[C@@H]1CCCCO[C@H](CN(C)S(C)(=O)=O)[C@H](C)CN([C@@H](C)CO)C(=O)c2cc(NC(=O)CCCN(C)C)ccc2O1 | i | i
CCN(CC)CCCNC(=O)c1cc2c(=O)n(CC)c3ccccc3c2s1 | i | i
O=C(Nc1ccc(C(=O)O)cc1)Nc1ccc([N+](=O)[O-])cc1 | i | i
COc1ccc(NC(=O)N(C)C[C@H]2Oc3ccc(NC(=O)Cc4cn(C)c5ccccc45)cc3C(=O)N([C@@H](C)CO)C[C@@H]2C)cc1 | i | i
COc1ccc(CNS(=O)(=O)c2ccc3c(c2)C(C)(C)C(=O)N3C)cc1 | 127 | i
CCCCN(C)C(=O)c1ccc(CS(=O)(=O)c2ccccc2C)o1 | nt | i
Brc1cnc2nc(SCc3nc4ccccc4[nH]3)[nH]c2c1 | 52.8 | i
CCCNC(=O)N1CC(=O)N2[C@H](CO)[C@H](c3ccc(C#CCC4CCCC4)cc3)[C@@H]2C1 | i | i
C[C@H]1CN([C@@H](C)CO)C(=O)Cc2cc(NS(=O)(=O)c3ccc(Cl)cc3)ccc2O[C@H]1CN(C)S(=O)(=O)c1ccc(F)cc1 | i | i
N#C[C@@H]1[C@H](c2ccc(-c3cccc(F)c3)cc2)[C@H](CO)N1C(=O)NC1CCCCC1 | i | i
C[C@@H]1CN([C@@H](C)CO)C(=O)c2cccc(NC(=O)C3CC3)c2O[C@H]1CN(C)CC1CC1 | i | i
C[C@H](CO)N1C[C@H](C)[C@@H](CN(C)S(=O)(=O)c2cccs2)Oc2ccc(NS(=O)(=O)c3ccc(Cl)cc3)cc2CC1=O | 98 | i
CC(=O)[C@@]1(O)Cc2c(O)c3c(c(O)c2[C@H](O[C@H]2C[C@H](N)[C@H](O)[C@H](C)O2)C1)C(=O)c1ccccc1C3=O | i | 109
COc1ccc2c3c([nH]c2c1)[C@@H](CO)N(CC1CC1)CC31CN(C(=O)NC2CCCC2)C1 | i | i
O=C(C[C@H]1CC[C@@H]2[C@H](COC[C@@H](O)CN2S(=O)(=O)c2cccc(Cl)c2)O1)NC1CCC1 | i | i
CO[C@H]1CN(C)C(=O)c2cc(NC(=O)C3CCOCC3)ccc2OC[C@H](C)N(C(=O)c2ccccc2)C[C@H]1C | i | i
O=C(C[C@@H]1CC[C@@H](NC(=O)CC2CC2)[C@H](CO)O1)NCc1ccc(Cl)cc1 | i | i
COc1ccc(NC(=O)CCc2ccccc2)cc1S(=O)(=O)N1CCOCC1 | i | i
CO[C@H]1CN(C)C(=O)c2cc(NS(=O)(=O)c3ccc(Cl)cc3)ccc2OC[C@@H](C)NC[C@@H]1C | i | i
COCC(=O)Nc1ccc2c(c1)[C@@H]1C[C@H](CC(=O)NCc3ccc(Cl)cc3)O[C@@H](CO)[C@@H]1O2 | i | i
CCC(=O)N1[C@@H]2Cn3c(cccc3=O)[C@H]1[C@@H](C(=O)N1CCCCC1)[C@@H]2CO | i | i
SMILES | E-sel inducer | Xi reactivation
COc1cccc(S(=O)(=O)N[C@H]2C=C[C@@H](CC(=O)NCc3ccc(F)cc3)O[C@H]2CO)c1 | i | i
O=C(NCCCN1CCOCC1)c1ccc(Cl)cc1[N+](=O)[O-] | nt | i
Cc1cc(C(=O)Nc2ccc3c(c2)C(=O)N(C)[C@H]2CC[C@H](CC(=O)Nc4ccc(Cl)cc4)O[C@@H]2CO3)no1 | i | i
O=C(CN(C(=O)c1csnn1)c1ccc2c(c1)OCCO2)NCc1ccc(F)cc1 | 39 | i
CN(C)S(=O)(=O)c1ccc2c(c1)/C(=C/c1cc3c([nH]1)CCCC3)C(=O)N2 | ? | 113
Cc1ccc(S(=O)(=O)Nc2ccc3c(c2)C(=O)N([C@@H](C)CO)C[C@H](C)[C@H](CN(C)C(=O)c2ccncc2)OCCCC[C@H](C)O3)cc1 | nt | i
CN(C)S(=O)(=O)c1ccc2c(c1)C(=O)c1cc(S(=O)(=O)N(C)C)ccc1CC2 | nt | i
O=C(c1cncc(Br)c1)N1CCN(S(=O)(=O)c2ccccc2)CC1 | nt | i
CC(=NNS(=O)(=O)c1cccc([N+](=O)[O-])c1)c1ccc(-n2ccnc2)cc1 | i | i
Cc1sc2ncnc(N/N=C/c3cccc(O)c3)c2c1C | nt | i
Cc1noc(C)c1CSCC(=O)Nc1cc(C(F)(F)F)ccc1N1CCOCC1 | 41 | i
O=C(Nc1ccc2c(c1)[C@@H]1C[C@@H](CC(=O)N3CCCCC3)O[C@H](CO)[C@@H]1O2)C1CCC1 | i | i
CCOC(=O)C(=O)Nc1nnc(SCc2ccc(F)cc2)s1 | 39 | i
COc1ccccc1NC(=O)/C(=C\c1cccnc1)NC(=O)c1ccccc1 | nt | i
N#CC(C#N)=C1C=CC=CN1/C(=C\c1ccco1)C(=O)c1ccc(-c2ccccc2)cc1 | nt | 15.1
C[C@@H]1CN([C@H](C)CO)C(=O)c2cc(NS(=O)(=O)c3cccs3)ccc2O[C@H]1CN(C)Cc1ccc(C(=O)O)cc1 | i | i
COc1ccc(S(=O)(=O)Nc2cccc3c2O[C@@H](CN(C)C(=O)Nc2c(C)noc2C)[C@@H](C)CN([C@@H](C)CO)C3=O)cc1 | i | i
COc1ccccc1NC(=O)N[C@@H]1C=C[C@@H](CC(=O)N2CCC(Cc3ccccc3)CC2)O[C@H]1CO | i | i
Nc1nc2cc(Br)ccc2o1 | i | i
COc1ccc(N2C(=O)c3ccccc3C(C)(C)C2=O)cc1 | 45 | i
C[C@@H]1CN([C@@H](C)CO)C(=O)c2cc(NS(C)(=O)=O)ccc2O[C@H]1CN(C)C(=O)Nc1ccccc1 | i | i
COc1cccc(NC(=O)C2C3C=CC4(O3)C2C(=O)N(CCCN2CCC(C)CC2)C4C(=O)NC2CCCCC2)c1 (stereo not drawn) | i | i
CS(=O)(=O)N1[C@H](C#N)[C@H](c2ccc(-c3ccccc3F)cc2)[C@@H]1CO | i | i
O=C(CC1CC1)Nc1ccc2c(c1)[C@@H]1C[C@@H](CC(=O)NC3CCCC3)O[C@H](CO)[C@@H]1O2 | i | i
COCCCNC(=O)CSc1nc2c(sc(=S)n2-c2cc(Cl)ccc2OC)c(=O)[nH]1 | 46.5 | i
C[C@H](CO)N1C[C@H](C)[C@@H](CN(C)C(=O)CN(C)C)Oc2cc(-c3ccncc3)ccc2S1(=O)=O | i | i
CC(C)NC(=O)Nc1cccc2c1O[C@@H](CN(C)Cc1ccc(C(F)(F)F)cc1)[C@@H](C)CN([C@H](C)CO)C2=O | 52.8 | i
Cc1cc(C)cc(OCc2nc(-c3cccnc3)no2)c1 | nt | i
Cc1ccc(S(=O)(=O)N(C)C[C@H]2Oc3ccc(N(C)C)cc3C(=O)N([C@@H](C)CO)C[C@@H]2C)cc1 | 47 | i
C[C@H](CO)N1C[C@H](C)[C@H](CN(C)C(=O)Nc2ccccc2)Oc2c(NC(=O)C3CCOCC3)cccc2C1=O | i | i
